Experimental data: article PMC5299621 (The Journal of General Physiology, 2017)

How the values were obtained:
[1] = molecular target: T1, hTRPM2 G1389A mutant (Homo sapiens, UniProt O94759, G1389A); test: Whole-cell recording of H2O2-induced TRPM2 currents, G1389A mutant; assay type: cell-based; details: extracellular H2O2, 10 mM / 30 mM
Outline: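 Whole-cell recording at RT was done on transiently transfected HEK293 cells, alongside untransfected and WT-expressing cells. Pipette: 147 mM NaCl, 0.05 mM EGTA, 1 mM MgCl2, 10 mM HEPES, pH 7.3. Cells were held at 0 mV with a 500-ms ramp from −100 to 100 mV every 5 s. At least six cells per condition.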

[2] = molecular target: T1, hTRPM2 G1389A mutant; test: Whole-cell recording of calcium-induced TRPM2 currents, G1389A mutant; assay type: cell-based; details: 50 mM calcium, intracellular solution
Outline: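 Transiently transfected HEK293 cells were compared with untransfected and WT-expressing cells by whole-cell recording at RT. Cells were held at 0 mV with a 500-ms ramp from −100 to 100 mV every 5 s. At least six cells per condition.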

[3] = molecular target: hTRPM2 WT channel (Homo sapiens, UniProt O94759); test: Whole-cell recording of ADPR-induced currents, HEK293 cells expressing WT hTRPM2; assay type: cell-based
Chain of hTRPM2 WT channel (O94759 whole entry): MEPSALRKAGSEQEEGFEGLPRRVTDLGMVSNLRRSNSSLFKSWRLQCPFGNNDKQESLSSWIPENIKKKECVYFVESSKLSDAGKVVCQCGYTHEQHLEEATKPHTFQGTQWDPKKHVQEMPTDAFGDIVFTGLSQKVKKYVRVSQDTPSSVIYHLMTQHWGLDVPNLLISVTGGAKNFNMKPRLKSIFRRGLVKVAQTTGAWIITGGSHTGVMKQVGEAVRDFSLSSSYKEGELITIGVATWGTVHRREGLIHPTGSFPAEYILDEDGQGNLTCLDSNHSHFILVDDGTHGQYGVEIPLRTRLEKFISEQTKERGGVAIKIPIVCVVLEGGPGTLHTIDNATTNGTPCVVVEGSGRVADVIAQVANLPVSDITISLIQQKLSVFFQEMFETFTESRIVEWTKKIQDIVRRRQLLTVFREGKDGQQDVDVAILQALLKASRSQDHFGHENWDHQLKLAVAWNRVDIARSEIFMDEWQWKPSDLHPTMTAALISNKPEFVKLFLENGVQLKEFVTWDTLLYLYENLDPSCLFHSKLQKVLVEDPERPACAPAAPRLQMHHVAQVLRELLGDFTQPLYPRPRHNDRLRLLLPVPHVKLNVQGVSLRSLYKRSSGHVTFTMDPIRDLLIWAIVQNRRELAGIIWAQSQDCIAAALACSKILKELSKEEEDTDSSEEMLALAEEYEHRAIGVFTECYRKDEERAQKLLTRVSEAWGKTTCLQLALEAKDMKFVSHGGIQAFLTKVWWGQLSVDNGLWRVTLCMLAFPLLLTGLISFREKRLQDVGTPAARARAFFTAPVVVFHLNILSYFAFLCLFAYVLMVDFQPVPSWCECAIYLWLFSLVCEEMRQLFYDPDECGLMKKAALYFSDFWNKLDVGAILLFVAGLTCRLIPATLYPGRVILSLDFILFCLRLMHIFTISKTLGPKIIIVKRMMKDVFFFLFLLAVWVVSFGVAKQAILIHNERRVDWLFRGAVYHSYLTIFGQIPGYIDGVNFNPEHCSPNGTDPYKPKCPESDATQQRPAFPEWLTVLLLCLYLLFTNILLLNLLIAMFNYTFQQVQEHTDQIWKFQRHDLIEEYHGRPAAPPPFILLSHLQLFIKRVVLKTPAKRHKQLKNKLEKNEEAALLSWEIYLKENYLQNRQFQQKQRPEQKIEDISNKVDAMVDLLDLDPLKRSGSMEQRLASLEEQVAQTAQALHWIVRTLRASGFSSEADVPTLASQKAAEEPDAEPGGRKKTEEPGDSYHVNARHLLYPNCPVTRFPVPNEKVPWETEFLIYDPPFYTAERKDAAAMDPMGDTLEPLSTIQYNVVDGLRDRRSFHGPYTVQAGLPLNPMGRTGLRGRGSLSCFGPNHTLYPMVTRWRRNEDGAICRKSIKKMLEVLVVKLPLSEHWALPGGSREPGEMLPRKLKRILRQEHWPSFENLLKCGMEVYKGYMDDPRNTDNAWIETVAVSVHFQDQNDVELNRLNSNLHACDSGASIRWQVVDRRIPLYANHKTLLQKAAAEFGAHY

[4] = molecular target: hTRPM2 H1346W mutant (Homo sapiens, UniProt O94759, H1346W); test: Whole-cell ADPR-induced currents, HEK293, H1346W mutant; assay type: cell-based
Chain of hTRPM2 H1346W mutant (O94759 whole entry H1346W): as the sequence (O94759 whole entry) above, with H1346W counted along it

[5] = molecular target: hTRPM2 T1347F mutant (Homo sapiens, UniProt O94759, T1347F); test: Whole-cell ADPR-induced currents, HEK293, T1347F mutant; assay type: cell-based
Chain of hTRPM2 T1347F mutant (O94759 whole entry T1347F): as the sequence (O94759 whole entry) above, with T1347F counted along it

[6] = molecular target: hTRPM2 T1347Y mutant (Homo sapiens, UniProt O94759, T1347Y); test: Whole-cell ADPR-induced currents, HEK293, T1347Y mutant; assay type: cell-based
Chain of hTRPM2 T1347Y mutant (O94759 whole entry T1347Y): as the sequence (O94759 whole entry) above, with T1347Y counted along it

[7] = molecular target: hTRPM2 L1379S mutant (Homo sapiens, UniProt O94759, L1379S); test: Whole-cell ADPR-induced currents, HEK293, L1379S mutant; assay type: cell-based
Chain of hTRPM2 L1379S mutant (O94759 whole entry L1379S): as the sequence (O94759 whole entry) above, with L1379S counted along it

[8] = molecular target: hTRPM2 S1391A mutant (Homo sapiens, UniProt O94759, S1391A); test: Whole-cell ADPR-induced currents, HEK293, S1391A mutant; assay type: cell-based
Chain of hTRPM2 S1391A mutant (O94759 whole entry S1391A): as the sequence (O94759 whole entry) above, with S1391A counted along it

[9] = molecular target: hTRPM2 E1409A mutant (Homo sapiens, UniProt O94759, E1409A); test: Whole-cell ADPR-induced currents, HEK293, E1409A mutant; assay type: cell-based
Chain of hTRPM2 E1409A mutant (O94759 whole entry E1409A): as the sequence (O94759 whole entry) above, with E1409A counted along it

[10] = molecular target: hTRPM2 E1409Q mutant (Homo sapiens, UniProt O94759, E1409Q); test: Whole-cell ADPR-induced currents, HEK293, E1409Q mutant; assay type: cell-based
Chain of hTRPM2 E1409Q mutant (O94759 whole entry E1409Q): as the sequence (O94759 whole entry) above, with E1409Q counted along it

[11] = molecular target: T1, hTRPM2 G1389A mutant; test: Whole-cell ADPR-induced currents, HEK293, G1389A mutant; assay type: cell-based; details: 3 µM and 100 µM ADPR (Fig. 3 C)
Outline: (§1)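 HEK293 cells were cotransfected with 50 ng EGFP plus 1 µg WT or mutant hTRPM2 plasmid and recorded 24–36 h later, choosing cells of similar fluorescence and size. Recording was whole-cell at RT. […] Cells were held at 0 mV with a 500-ms ramp from −100 to 100 mV every 5 s. Currents were normalized to same-day mean maximal WT current. EC50 came from Hill fits. At least five cells per condition.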

[12] = molecular target: hTRPM2 H1346F mutant (Homo sapiens, UniProt O94759, H1346F); test: Whole-cell ADPR-induced currents, HEK293, H1346F mutant; assay type: cell-based; details: H1346F (Fig. 5 B)
Chain of hTRPM2 H1346F mutant (O94759 whole entry H1346F): as the sequence (O94759 whole entry) above, with H1346F counted along it
Outline: as §1

[13] = molecular target: hTRPM2 T1347I mutant (Homo sapiens, UniProt O94759, T1347I); test: Whole-cell ADPR-induced currents, HEK293, T1347I mutant; assay type: cell-based; details: T1347I (Fig. 5 C)
Chain of hTRPM2 T1347I mutant (O94759 whole entry T1347I): as the sequence (O94759 whole entry) above, with T1347I counted along it
Outline: as §1

[14] = molecular target: hTRPM2 R1433L mutant (Homo sapiens, UniProt O94759, R1433L); test: Whole-cell ADPR-induced currents, HEK293, R1433L mutant; assay type: cell-based; details: R1433L (Fig. 5 E)
Chain of hTRPM2 R1433L mutant (O94759 whole entry R1433L): as the sequence (O94759 whole entry) above, with R1433L counted along it
Outline: as §1

[15] = molecular target: hTRPM2 R1433Q mutant (Homo sapiens, UniProt O94759, R1433Q); test: Whole-cell ADPR-induced currents, HEK293, R1433Q mutant; assay type: cell-based; details: R1433Q (Fig. 5 E)
Chain of hTRPM2 R1433Q mutant (O94759 whole entry R1433Q): as the sequence (O94759 whole entry) above, with R1433Q counted along it
Outline: as §1

[16] = molecular target: hTRPM2 Y1349F mutant (Homo sapiens, UniProt O94759, Y1349F); test: Whole-cell ADPR-induced currents, HEK293, Y1349F mutant; assay type: cell-based; details: Y1349F (Fig. 6 B)
Chain of hTRPM2 Y1349F mutant (O94759 whole entry Y1349F): as the sequence (O94759 whole entry) above, with Y1349F counted along it
Outline: as §1

[17] = molecular target: hTRPM2 Y1349S mutant (Homo sapiens, UniProt O94759, Y1349S); test: Whole-cell ADPR-induced currents, HEK293, Y1349S mutant; assay type: cell-based; details: Y1349S (Fig. 6 B)
Chain of hTRPM2 Y1349S mutant (O94759 whole entry Y1349S): as the sequence (O94759 whole entry) above, with Y1349S counted along it
Outline: as §1

[18] = molecular target: hTRPM2 L1484A mutant (Homo sapiens, UniProt O94759, L1484A); test: Whole-cell ADPR-induced currents, HEK293, L1484A mutant; assay type: cell-based; details: 3 µM and 100 µM ADPR (Fig. 3 C)
Chain of hTRPM2 L1484A mutant (O94759 whole entry L1484A): as the sequence (O94759 whole entry) above, with L1484A counted along it
Outline: as §1

[19] = molecular target: hTRPM2 D1287A mutant (Homo sapiens, UniProt O94759, D1287A); test: Whole-cell ADPR-induced currents, HEK293, D1287A mutant; assay type: cell-based; details: ADPR 100 µM (Fig. 8)
Chain of hTRPM2 D1287A mutant (O94759 whole entry D1287A): as the sequence (O94759 whole entry) above, with D1287A counted along it
Outline: as §1

[20] = molecular target: hTRPM2 S1340A mutant (Homo sapiens, UniProt O94759, S1340A); test: Whole-cell ADPR-induced currents, HEK293, S1340A mutant; assay type: cell-based; details: ADPR 100 µM (Fig. 8)
Chain of hTRPM2 S1340A mutant (O94759 whole entry S1340A): as the sequence (O94759 whole entry) above, with S1340A counted along it
Outline: as §1

[21] = system: TRPM2 E1409K mutation; details: ref Perraud et al., 2005, Tóth et al., 2014; cited from earlier work

T1 sequence (O94759 whole entry G1389A): as the sequence (O94759 whole entry) above, with G1389A counted along it

OO [H2O2]
H2O2-induced current [1]: failed to induce a current

[Ca+2] [calcium]
Channel activation by calcium [2]: readily activated

adenosine diphosphate ribose [ADPR]
Hill slope [3]: 2.6
Hill slope [4]: 2.0
Hill slope [5]: 1.2
Hill slope [6]: 1.3
Hill slope [7]: 1.0
Hill slope [8]: 2.7
Hill slope [9]: 1.5
Hill slope [10]: 1.6
Channel activation by ADPR [11]: failed to be activated
Channel sensitivity to ADPR [12]: completely insensitive
Channel sensitivity to ADPR [13]: completely lost sensitivity
Response to ADPR [14]: no response
Response to ADPR [15]: no response
Channel activation by ADPR [16]: did not significantly alter channel activation
Channel activation by ADPR [17]: neither Y1349A nor Y1349S mutant could be activated
Channel function with ADPR [18]: lack of channel function
Activity induced by ADPR [19]: normal activity
Activity induced by ADPR [20]: normal activity
Impact of mutation on ADPR binding to the NUDT9-H domain [21]: little impact
